Results taken from ChEMBL document CHEMBL1921792, “Synthesis and anticonvulsant activity of trans- and cis-2-(2,6-dimethylphenoxy)-N-(2- or 4-hydroxycyclohexyl)acetamides and their amine analogs” (Bioorg Med Chem, 2011).
Active and inactive are the calls of the source. The calls are words filed in the database; no cut-off is given here.

How the values were obtained:
Mus musculus [1] = assay: Neurotoxicity in ip dosed mouse assessed as inability to maintain equilibrium on rotarod by rotarod test; type: toxicity, organism-based; settings: in vivo
Summary of the method: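 Mice dosed ip with a suspension in 0.5% methylcellulose, then placed on a 1 inch knurled plastic rod rotating at 6 rpm. Toxicity = failure to keep equilibrium for at least 1 min in each of three trials.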

Mus musculus [2] = assay: Neurotoxicity in mouse assessed as inability to maintain equilibrium on rotarod at 300 mg/kg, ip after 0.5 hrs using rotarod test; type: toxicity, organism-based; parameters: dose 300 mg/kg, route intraperitoneal; settings: in vivo
Summary of the method: (§1)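 Drug given ip to mice as a suspension in 0.5% methylcellulose. At the stated time after dosing, each mouse was placed on a 1 inch knurled rod turning at 6 rpm. Neurotoxicity = inability to stay balanced at least 1 min in each of three trials. Scored as animals toxic/animals tested in small groups.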

Mus musculus [3] = assay: Neurotoxicity in mouse assessed as inability to maintain equilibrium on rotarod at 100 mg/kg, ip after 0.5 hrs by rotarod test; type: toxicity, organism-based; parameters: dose 100 mg/kg, route intraperitoneal; settings: in vivo; summary of the method: as §1
Mus musculus [4] = species on record: Mus musculus; assay: Protective index, ratio of TD50 for neurotoxicity in mouse to ED50 for inhibition of maximal electroshock-induced seizures in mouse; type: functional
Mus musculus [5] = assay: Neurotoxicity in mouse assessed as inability to maintain equilibrium on rotarod at 300 mg/kg, ip after 4 hrs using rotarod test; type: toxicity, organism-based; parameters: dose 300 mg/kg, route intraperitoneal; settings: in vivo; summary of the method: as §1
Mus musculus [6] = assay: Anticonvulsant activity in ip dosed mouse assessed as protection against maximal electric shock-induced seizures; type: functional
Mus musculus [7] = assay: Neurotoxicity in mouse assessed as inability to maintain equilibrium on rotarod at 300 mg/kg, ip after 0.5 hrs by rotarod test; type: toxicity, organism-based; parameters: dose 300 mg/kg, route intraperitoneal; settings: in vivo; summary of the method: as §1
Mus musculus [8] = assay: Neurotoxicity in mouse assessed as inability to maintain equilibrium on rotarod at 300 mg/kg, ip after 2 hrs using rotarod test; type: toxicity, organism-based; parameters: dose 300 mg/kg, route intraperitoneal; settings: in vivo; summary of the method: as §1
Mus musculus [9] = assay: Neurotoxicity in mouse assessed as inability to maintain equilibrium on rotarod at 300 mg/kg, ip after 0.25 hrs using rotarod test; type: toxicity, organism-based; parameters: dose 300 mg/kg, route intraperitoneal; settings: in vivo; summary of the method: as §1
Mus musculus [10] = assay: Anticonvulsant activity in mouse assessed as protection against maximal electric shock-induced seizures at 30 mg/kg, ip after 0.5 hrs; type: functional, organism-based; parameters: dose 30 mg/kg
Summary of the method: (§2)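 Phase I maximal electroshock screen in mice. Compound given ip as a suspension in 0.5% methylcellulose at 30, 100 or 300 mg/kg, tested at 30 min and 4 h. Small groups (1–8); result is number protected/number tested.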

Mus musculus [11] = assay: Anticonvulsant activity in mouse assessed as protection against maximal electric shock-induced seizures at 300 mg/kg, ip after 0.5 hrs; type: functional, organism-based; parameters: dose 300 mg/kg; summary of the method: as §2
Mus musculus [12] = assay: Anticonvulsant activity in mouse assessed as protection against maximal electric shock-induced seizures at 300 mg/kg, ip after 4 hrs; type: functional, organism-based; parameters: dose 300 mg/kg; summary of the method: as §2
Mus musculus [13] = assay: Anticonvulsant activity against subcutaneous pentylenetetrazole-induced seizures in mouse at 30 mg/kg, ip after 0.5 hrs; type: functional, organism-based; parameters: dose 30 mg/kg
Summary of the method: (§3)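 Phase I screen in mice. Compound given ip as a suspension in 0.5% methylcellulose, read at 30 min and 4 h. Pentylenetetrazole 85 mg/kg in 0.9% NaCl was injected sc into the posterior midline and animals watched ≥30 min. Protection meant no clonic spasm lasting ≥5 s. Groups of 1–8 animals; result is protected/tested.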

Mus musculus [14] = assay: Anticonvulsant activity in mouse assessed as protection against maximal electric shock-induced seizures at 30 mg/kg, ip after 4 hrs; type: functional, organism-based; parameters: dose 30 mg/kg; summary of the method: as §2
Mus musculus [15] = assay: Anticonvulsant activity against subcutaneous pentylenetetrazole-induced seizures in mouse at 30 mg/kg, ip after 4 hrs; type: functional, organism-based; parameters: dose 30 mg/kg; summary of the method: as §3
Mus musculus [16] = assay: Anticonvulsant activity in mouse assessed as protection against maximal electric shock-induced seizures at 100 mg/kg, ip after 0.5 hrs; type: functional, organism-based; parameters: dose 100 mg/kg; summary of the method: as §2
Mus musculus [17] = assay: Anticonvulsant activity against subcutaneous pentylenetetrazole-induced seizures in mouse at 100 mg/kg, ip after 4 hrs; type: functional, organism-based; parameters: dose 100 mg/kg; summary of the method: as §3
Mus musculus [18] = assay: Anticonvulsant activity against subcutaneous pentylenetetrazole-induced seizures in mouse at 300 mg/kg, ip after 4 hrs; type: functional, organism-based; parameters: dose 300 mg/kg; summary of the method: as §3
Rattus norvegicus [19] = assay: Anticonvulsant activity in rat assessed as protection against maximal electric shock-induced seizures at 30 mg/kg, po after 1 hr; type: functional, organism-based; parameters: dose 30 mg/kg
Summary of the method: (§4)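 MES test in rats dosed orally at 30 mg/kg as a suspension in 0.5% methylcellulose, read at 0.25–4 h. Four rats per time point; result is protected/tested.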

Mus musculus [20] = assay: Anticonvulsant activity against subcutaneous pentylenetetrazole-induced seizures in mouse at 100 mg/kg, ip after 0.5 hrs; type: functional, organism-based; parameters: dose 100 mg/kg; summary of the method: as §3
Rattus norvegicus [21] = assay: Anticonvulsant activity in rat assessed as protection against maximal electric shock-induced seizures at 30 mg/kg, po after 4 hrs; type: functional, organism-based; parameters: dose 30 mg/kg; summary of the method: as §4
Rattus norvegicus [22] = assay: Anticonvulsant activity in rat assessed as protection against maximal electric shock-induced seizures at 30 mg/kg, po after 2 hrs; type: functional, organism-based; parameters: dose 30 mg/kg; summary of the method: as §4
Mus musculus [23] = assay: Anticonvulsant activity against subcutaneous pentylenetetrazole-induced seizures in mouse at 300 mg/kg, ip after 0.5 hrs; type: functional, organism-based; parameters: dose 300 mg/kg; summary of the method: as §3
Rattus norvegicus [24] = assay: Anticonvulsant activity in rat assessed as protection against maximal electric shock-induced seizures at 30 mg/kg, po after 0.5 hrs; type: functional, organism-based; parameters: dose 30 mg/kg; summary of the method: as §4
Mus musculus [25] = assay: Anticonvulsant activity in mouse assessed as protection against maximal electric shock-induced seizures at 100 mg/kg, ip after 4 hrs; type: functional, organism-based; parameters: dose 100 mg/kg; summary of the method: as §2

Q: Which results are given for `Cc1cccc(C)c1OCC(=O)NC1CCCCC1O.Cl` (racemic; 4)?
A: TD50 (Mus musculus [1]): 117.73 mg/kg; Activity (Mus musculus [2]): Toxic; Activity (Mus musculus [3]): Non-toxic; Ratio TD50/ED50 (Mus musculus [4]): 1.493; Activity (Mus musculus [5]): Non-toxic; ED50 (Mus musculus [6]): 78.83 mg/kg; Activity (Mus musculus [7]): Non-toxic; Activity (Mus musculus [8]): Non-toxic; Activity (Mus musculus [9]): Toxic

Q: What does the source list for `Cc1cccc(C)c1OCC(=O)NC1CCCCC1O` (racemic; 4)?
A: Activity (Mus musculus [10]): inactive; Activity (Mus musculus [11]): Active; Activity (Mus musculus [12]): inactive; Activity (Mus musculus [13]): inactive; Activity (Mus musculus [14]): inactive; Activity (Mus musculus [15]): inactive; Activity (Mus musculus [16]): inactive; Activity (Mus musculus [17]): inactive; Activity (Mus musculus [18]): inactive; Activity (Rattus norvegicus [19]): inactive; Activity (Mus musculus [20]): inactive; Activity (Rattus norvegicus [21]): inactive; Activity (Rattus norvegicus [22]): inactive; Activity (Mus musculus [23]): inactive; Activity (Rattus norvegicus [24]): inactive; Activity (Mus musculus [25]): inactive
